Screening data (PubChem BioAssay)
PAX8 inh HTS: PAX8 transcriptional activity inhibition; RMG-I TPO-luciferase reporter, SteadyGlo, 24 h; inhibition, % at 12.6 µM; 360,000 tested, 1.2% active;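 active means mean replicate inhibition at least 60% with every replicate also reaching 60%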;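 further: luciferase light reporting Pax8 driven TPO promoter activity; plate controls were median of neutral control wells for no effect and mitoxantrone controls for full effect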
FN deposit inh: fibronectin deposition inhibition; AH1F fibroblasts, Alexa488-fibronectin deposition fluorescence, overnight; inhibition, % at 12.6 µM; 350,000 tested, 0.086% active;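 active means mean inhibition across replicates of 30% or more, regardless of how many single replicates reach that level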;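 further: positive control wells lacked labelled fibronectin entirely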
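Assay system: AH1F fibroblasts / Quantity: 10000 cells per well / Medium: DMEM plus 2% serum, read in PBS / Reagent: labelled fibronectin 24 nM / Dosing: single dose, pinned / Times: 1 h cell attachment, overnight exposure to compound and label / Signal: fluorescence, ex 485 nm, em 525 nm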
RAD52 anneal inh: blocks human RAD52 DNA annealing; recombinant RAD52 DNA annealing, FRET fluorescence; P43351; inhibition, % at 18.7 µM; 360,000 tested, 0.46% active;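 active means every replicate showing at least 50% inhibition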
RAD54 inh: blocks human RAD54 Holliday junction branch migration | inhibition, % at 10.4 µM | FAM/BHQ fluorescence | AID 602329 | 360,000 tested, 0.14% active;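 active means mean normalized replicate activity at least 40 and at least half of replicates scoring 40 or more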;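 further: 0% = median of neutral control wells and 100% = median of positive control wells; inhibitors cause a drop in the FAM fluorescence signal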
Target sequence (Q92698 whole entry, looked up): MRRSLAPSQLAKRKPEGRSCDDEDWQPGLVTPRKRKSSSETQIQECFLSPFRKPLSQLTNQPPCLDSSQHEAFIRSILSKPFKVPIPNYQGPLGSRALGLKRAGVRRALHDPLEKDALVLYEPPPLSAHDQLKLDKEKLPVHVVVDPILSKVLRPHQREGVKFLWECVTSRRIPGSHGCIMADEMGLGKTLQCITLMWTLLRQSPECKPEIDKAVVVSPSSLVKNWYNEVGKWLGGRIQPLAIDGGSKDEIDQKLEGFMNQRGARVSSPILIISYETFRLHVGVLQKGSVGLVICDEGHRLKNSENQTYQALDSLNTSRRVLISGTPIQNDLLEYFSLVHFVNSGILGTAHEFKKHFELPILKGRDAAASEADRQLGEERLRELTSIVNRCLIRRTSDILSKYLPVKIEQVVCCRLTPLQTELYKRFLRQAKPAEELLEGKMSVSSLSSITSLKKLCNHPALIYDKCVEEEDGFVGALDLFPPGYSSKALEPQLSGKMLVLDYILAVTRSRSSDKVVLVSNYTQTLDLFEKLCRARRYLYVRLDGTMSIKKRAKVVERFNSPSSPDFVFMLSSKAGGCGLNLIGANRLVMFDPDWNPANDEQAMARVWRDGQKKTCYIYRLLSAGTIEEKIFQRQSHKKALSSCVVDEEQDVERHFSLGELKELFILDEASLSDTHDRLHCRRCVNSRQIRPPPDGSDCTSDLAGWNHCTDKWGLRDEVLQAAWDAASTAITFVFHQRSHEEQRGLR
Active calls of the source: *; . = no result given; + = active, no number; ! = repeats disagree. Sampled rows, rich in hits. Any-hit rate of the full collection: about 1.3%.

SMILES | PAX8 inh HTS | FN deposit inh | RAD52 anneal inh | RAD54 inh
S=C1NC2=C(CCCC2=C2SCCCS2)C(c2ccccc2)N1 (centres undefined) | 19 | -17 | -18 | .
C[C@@H]1CCCCO[C@@H](CN(C)C(=O)c2ccccc2)[C@@H](C)CN([C@H](C)CO)C(=O)c2cc(NC(=O)Nc3ccc(C(F)(F)F)cc3)ccc2O1 | 15 | . | 10 | 7
COc1ccc(-c2cc(C3CCN(c4ccc(C(C)=O)cc4[N+](=O)[O-])CC3)[nH]n2)cc1 | 85* | 6 | . | 4
Clc1cc(Br)ccc1OCCn1ccnc1 | 4 | 8 | . | -6
O=C(NCCCN1CCOCC1)c1c(O)c2cc(Br)cc(Br)c2[nH]c1=O | . | . | . | 4
COc1ccc2c3c([nH]c2c1)[C@H](CO)N(C(=O)NC(C)C)CC31CN(C(=O)c2cccnc2)C1 | . | . | 0 | .
CC[C@H](CO)Nc1nc(Nc2cccc(Cl)c2)c2ncn(C(C)C)c2n1 | 78* | 7 | -22 | 7
COc1ccc(NC(=O)Nc2ccc3c(c2)CC(=O)N([C@@H](C)CO)C[C@@H](C)[C@H](CN(C)S(=O)(=O)c2ccc(OC)cc2)O3)cc1 | 0 | . | -13 | -4
Cn1ccc2c(-c3cncc4ccccc34)cc3c(c21)C1CCC3C1 (centres undefined) | 8 | -3 | -20 | 4
C[C@@H]1CN([C@@H](C)CO)C(=O)CCCn2cc(nn2)CO[C@H]1CN(C)C(=O)Nc1ccc(N2CCN(C)CC2)cc1 | 1 | 4 | 68*! | 9
Cc1ccc(C(c2cc(Cl)c3cccnc3c2O)N2CCN(C)CC2)cc1 (centres undefined) | . | . | . | 8
OC[C@@H]1[C@@H](c2ccccc2)C(c2ccccc2)=NN1c1ccccc1 | 20 | -5 | -21 | 19
COc1ccc(-c2nc3cc(C)ccn3c2NC(=O)c2ccccc2OC)cc1 | 9 | -7 | -42 | 14
COc1ccc(-c2oc3ncnc(NCCCN4CCOCC4)c3c2-c2ccc(OC)cc2)cc1 | . | + | . | 6
CO[C@@H]1CN(C)C(=O)c2ccc(NC(=O)Nc3cccc(Cl)c3)cc2OC[C@H](C)NC[C@@H]1C | 11 | 6 | 28 | -4
CC1=CC(=O)[C@@H](O)[C@@H](c2ccccc2Br)N1C | -11 | + | -11 | -3
CCNC(=O)C[C@@H]1CC[C@@H]2[C@H](COC[C@H](O)CN2C(=O)c2cc(Cl)cc(Cl)c2)O1 | . | -5 | -6 | 2
Cc1ccc(NC(C(=O)c2ccccc2)c2ccccc2)cc1 (centres undefined) | 80* | -6 | -3 | -4
Nc1c(C(=O)Nc2ccccc2)nnn1-c1ccc2c(c1)OCCO2 | -60 | -1 | -24 | 4
CCC(CO)Oc1cc(NCc2ccccc2)c2ncn(C(C)C)c2c1 (centres undefined) | -2 | -6 | 5 | -15
Cc1ccsc1C(=O)OCC(=O)NC1CC1 | -8 | -1 | -3 | -11
COc1cc(NCCCC(C)N)c2ncccc2c1 (centres undefined) | . | . | . | 69*
CCOc1ccccc1NC(=O)CCC(=O)Nc1ccccc1OCC | -9 | -8 | . | 1
CC(=O)Nc1ccc(NC(=O)c2nc(S(=O)(=O)Cc3ccccc3)ncc2Cl)cc1 | 94* | 51* | 6 | -5
CCOC(=O)N1CCN(C(=O)C[C@@H]2C[C@@]3(C(=O)OCC)CCC=C3N(Cc3ccc(Cl)cc3Cl)C2=O)CC1 | 12 | -5 | 5 | .
SMILES | PAX8 inh HTS | FN deposit inh | RAD52 anneal inh | RAD54 inh
O=C(CN(c1ccc(Cl)cc1)S(=O)(=O)c1ccc(Cl)c([N+](=O)[O-])c1)NCCc1ccccc1 | 79* | . | -13 | .
CC(C)OCCCNC(=O)c1cccc(NC(=O)c2ccccc2)c1 | 126* | -2 | -11 | 5
O=C(Nc1nc(-c2ccccn2)cs1)c1ccc(F)c(S(=O)(=O)N2CCOCC2)c1 | 84* | 8 | -20 | 3
CN(C)S(=O)(=O)c1ccc(C(=O)Nc2nnc(SCC(=O)N3CCOCC3)s2)cc1 | -29 | 7 | -47 | 6
COC(=O)C1=C(C)N(Cc2cccc(C(F)(F)F)c2)C(=NCc2ccc(C(F)(F)F)cc2)NC1c1ccc(C(F)(F)F)cc1 (centres undefined) | 77* | -7 | -18 | .
COc1ccc(OC)c(Nc2nc(N)nc(CCl)n2)c1 | 118* | -3 | 3 | -6
COc1ccccc1NC(=O)NCC1(N(C)C)CCCCC1 | 10 | 3 | -9 | 1
COC(=O)C1=C(SC)N(c2ccccc2)C(c2ccccc2)CC1=O (centres undefined) | 91* | 3 | -7 | .
CCC(=O)Nc1ccc2c(c1)C(=O)N(C)C[C@@H](OC)[C@@H](C)CN(Cc1ccccc1C(=O)O)[C@H](C)CO2 | 4 | 1 | -3 | 10
C[C@@H]1CN([C@@H](C)CO)C(=O)c2cccc(NC(=O)NC3CCCCC3)c2O[C@@H]1CN(C)S(=O)(=O)c1ccc(Cl)cc1 | 4 | -8 | -24 | 5
O=C(CSc1cccc[n+]1[O-])Nc1cc(S(=O)(=O)N2CCOCC2)ccc1N1CCOCC1 | 87* | -1 | -52 | .
C[C@@H]1CN([C@H](C)CO)S(=O)(=O)c2ccc(C#Cc3cccc(F)c3)cc2O[C@@H]1CN(C)C(=O)NC1CCCCC1 | 83* | -7 | -30 | 1
Cc1c(P(=S)(c2ccccc2)c2ccccc2)[n+]2ccccc2n1CCc1ccccc1 | 89* | 0 | -2 | 10
c1ccc(-c2nn(-c3ccccc3)[n+](-c3ccccc3)n2)cc1 | 77* | . | -7 | .
CC(C)NC(=O)c1n[nH]c(=O)c2ccccc12 | . | -7 | . | 2
CCNC(=O)C(Sc1ccccc1)c1ccccc1 (centres undefined) | -10 | -5 | . | 12
O=[N+]([O-])c1cccnc1S(=O)(=O)c1ccccc1 | 110* | -10 | -3 | 4
O=S(=O)(c1ccccc1F)N1CC[C@@H]2[C@H]1c1cc(-c3cccc(F)c3)ccc1N[C@@H]2CO | 100* | 64* | . | 14
Cc1ccsc1/C=N/NC(=O)c1ccncc1 | -4 | -4 | 0 | .
Cc1cccc(Cn2c(Cc3ccccc3)nc3ccccc32)c1 | 69* | -4 | -10 | -10
CC(C)C(c1nnnn1Cc1ccco1)N1CCN(c2nc3ccccc3s2)CC1 (centres undefined) | . | 39* | . | 4
CCCc1cc(C(=O)OC)c(NC(=O)CCC(=O)O)s1 | -1 | 33* | -4 | .
COc1ccc2c3c(n(C)c2c1)[C@@H](CO)N(C(=O)C1CCCC1)CC31CN(Cc2cccc(F)c2)C1 | . | . | -8 | .
Cc1ccc(-c2c[n+](CC(=O)N3c4ccccc4Sc4ccccc43)c3n2CCC3)cc1 | 91* | 4 | 45 | .
Cn1c(=O)[nH]c(=O)c2c1nc(N1CCNCC1)n2Cc1ccccc1 | -20 | -10 | -23 | 6
COc1ccc2c3c([nH]c2c1)[C@H](CO)N(Cc1cccc(Cl)c1)CC31CN(C)C1 | . | . | 56* | .
Oc1c(Br)cc(Cl)cc1C=Nc1ccccc1Br | 2 | -1 | 2 | .
O=C(c1cc(COc2c(F)cccc2F)on1)N1CCCCCC1 | -128 | -7 | 3 | 2
CCCCCc1c(-c2ccccc2OC)ncn1CCc1ccccc1OC | 99* | 14 | 3 | .
CCOC(=O)N1CCN(c2cccc(C)c2C)CC1 | 70* | -1 | 11 | -1
